# Activity calls are given as the source filed them.
# Experiments:
# Mus musculus [1] = test: Compound was evaluated for the percent antagonism by tail-flick test in mice in mice at dose 1.0 mg/kg; assay type: functional
# Summary of the method: (§1)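 Male ICR mice (22–30 g). Vehicle or drug given iv 10 min before an iv injection of Δ9-THC (1 mg/kg) or vehicle into the opposite tail vein. Tail-flick measured 5 min after the second injection, with a 10 s cutoff. % antagonism = [1 − (%MPE drug-pretreated / %MPE vehicle-pretreated)] × 100. At least six mice per dose.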
# Mus musculus [2] = test: Compound was evaluated for the percent antagonism by tail-flick test in mice in mice at dose 2.5 mg/kg; assay type: functional; summary of the method: as §1
# Mus musculus [3] = test: Compound was evaluated for the percent antagonism by tail-flick test in mice in mice at dose 5.0 mg/kg; assay type: functional; summary of the method: as §1
# Mus musculus [4] = test: The difference between the preinjection and postinjection (60 min) temperatures in mice was evaluated at a dose 1.0 mg/kg; assay type: functional
# Summary of the method: (§2)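 Male ICR mice (22–30 g). Rectal temperature taken by thermistor probe inserted 25 mm just before iv vehicle or drug (0.1 mL/10 g). Mice spent 10 min in activity chambers, then temperature was taken immediately and every 10 min up to 60 min. Value is the change from pre-injection to 60 min post-injection, mean ± SEM, N = 6. Ambient temperature was 21–24 °C.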
# Mus musculus [5] = test: The difference between the preinjection and postinjection (60 min) temperatures in mice was evaluated at a dose 5.0 mg/kg; assay type: functional; summary of the method: as §2
# Mus musculus [6] = test: The difference between the preinjection and postinjection (60 min) temperatures in mice was evaluated at a dose 2.5 mg/kg; assay type: functional
# Mus musculus [7] = test: Compound was evaluated for the maximum possible effect by tail-flick test in mice at dose 5.0 mg/kg; assay type: functional
# Summary of the method: (§3)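 Male ICR mice (22–30 g). Control tail-flick latency to a heat source measured in each mouse. Vehicle or drug then given iv into the tail vein and latency retested 5 min later, with a 10 s cutoff. %MPE = (test − control)/(cutoff − control) × 100. At least six mice per dose.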
# Mus musculus [8] = test: Compound was evaluated for the percent antagonism in tail-flick test in mice at dose 40 mg/kg; assay type: functional; summary of the method: as §1
# Mus musculus [9] = test: The difference between the preinjection and postinjection (60 min) temperatures in mice was evaluated at a dose 40 mg/kg; assay type: functional; summary of the method: as §2
# Mus musculus [10] = test: The difference between the preinjection and postinjection (60 min) temperatures in mice was evaluated at a dose 50 mg/kg; assay type: functional; summary of the method: as §2
# Mus musculus [11] = test: The difference between the preinjection and postinjection (60 min) temperatures in mice was evaluated at a dose 75 mg/kg; assay type: functional
# Summary of the method: (§4)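 Male ICR mice (22–30 g), housed 24 h before testing; rectal temperature by thermistor probe inserted 25 mm, taken just before dosing. Drug or vehicle given iv (0.1 mL/10 g); mice held 10 min in photocell chambers, then temperature read at 10-min intervals to 60 min. Value is pre- minus 60-min post-injection difference, mean ± SEM, N = 6.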
# Mus musculus [12] = test: The difference between the preinjection and postinjection (60 min) temperatures in mice was evaluated at a dose 100 mg/kg; assay type: functional; summary of the method: as §2
# Mus musculus [13] = test: Compound was evaluated for the maximum possible effect in tail-flick test in mice at dose 40 mg/kg; assay type: functional; summary of the method: as §3
# Mus musculus [14] = test: Spontaneous activity in mice at a dose 10 mg/kg; assay type: functional
# Summary of the method: (§5)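 Male ICR mice (22–30 g), housed 24 h in the lab before testing. Vehicle or drug given iv (0.1 mL/10 g), then each mouse placed alone in a photocell activity chamber. Beam interruptions counted for 10 min and expressed as percent of vehicle-treated controls. ED50 with 95% confidence limits by Litchfield–Wilcoxon. At least six mice per dose.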
# Mus musculus [15] = test: Compound was evaluated for the percent antagonism by tail-flick test in mice in mice at dose 10 mg/kg; assay type: functional; summary of the method: as §1
# Mus musculus [16] = test: Compound was evaluated for the percent antagonism by tail-flick test in mice in mice at dose 25 mg/kg; assay type: functional; summary of the method: as §1
# Mus musculus [17] = test: The difference between the preinjection and postinjection (60 min) temperatures in mice was evaluated at a dose 30 mg/kg; assay type: functional; summary of the method: as §2
# Mus musculus [18] = test: The difference between the preinjection and postinjection (60 min) temperatures in mice was evaluated at a dose 35 mg/kg; assay type: functional; summary of the method: as §2
# Mus musculus [19] = test: The difference between the preinjection and postinjection (60 min) temperatures in mice was evaluated at a dose 25 mg/kg; assay type: functional; summary of the method: as §2
# Mus musculus [20] = test: Compound was evaluated for the maximum possible effect by tail-flick test in mice at dose 25 mg/kg; assay type: functional; summary of the method: as §3
# Canis familiaris [21] = test: Compound was evaluated for overt behavoiur in dogs by behavioral rating score in dog static-ataxia test at a dose 0.5 mg/kg; assay type: functional, Canis lupus familiaris
# Summary of the method: (§6)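 Mongrel dogs of either sex (8–12 kg) scored for spontaneous activity, gait, tail tuck, etc. before dosing. Cannabinoid or vehicle then given iv (1 mL/5 kg). Behaviour rated every 5 min on the Walton static-ataxia scale as modified. Sessions of five dogs: vehicle, 0.2 mg/kg Δ9-THC positive control, or one of three other cannabinoid treatments. Score given with number of dogs.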
# Mus musculus [22] = test: The difference between the preinjection and post injection temperatures in vehicle treated mice was evaluated at a dose 100 mg/kg; assay type: functional; summary of the method: as §2
# Mus musculus [23] = test: The difference between the preinjection and post injection temperatures in vehicle treated mice was evaluated at a dose 10 mg/kg; assay type: functional; summary of the method: as §2
# Mus musculus [24] = test: The difference between the preinjection and post injection temperatures in vehicle treated mice was evaluated at a dose 1 mg/kg; assay type: functional; summary of the method: as §2
# Mus musculus [25] = test: The difference between the preinjection and post injection temperatures in vehicle treated mice was evaluated at a dose 30 mg/kg; assay type: functional; summary of the method: as §2
# Mus musculus [26] = test: The difference between the preinjection and post injection temperatures in vehicle treated mice was evaluated at a dose 3 mg/kg; assay type: functional; summary of the method: as §2
# Mus musculus [27] = test: Compound was evaluated spontaneous activity in vehicle treated mice at a dose 100 mg/kg.; assay type: functional; summary of the method: as §5
# Mus musculus [28] = test: Compound was evaluated spontaneous activity in vehicle treated mice at a dose 10 mg/kg.; assay type: functional; summary of the method: as §5
# Mus musculus [29] = test: Compound was evaluated spontaneous activity in vehicle treated mice at a dose 1 mg/kg.; assay type: functional; summary of the method: as §5
# Mus musculus [30] = test: Compound was evaluated spontaneous activity in vehicle treated mice at a dose 3 mg/kg.; assay type: functional; summary of the method: as §5
# Mus musculus [31] = test: Compound was evaluated spontaneous activity in vehicle treated mice at a dose 30 mg/kg.; assay type: functional; summary of the method: as §5
# Canis familiaris [32] = test: Compound was evaluated for overt behavoiur in dogs by behavioral rating score in dog static-ataxia test at a dose 5 mg/kg; assay type: functional, Canis lupus familiaris; summary of the method: as §6
# Canis familiaris [33] = test: Compound was evaluated for overt behavoiur in dogs by behavioral rating score in dog static-ataxia test at a dose 2 mg/kg; assay type: functional, Canis lupus familiaris; summary of the method: as §6
# Mus musculus [34] = test: The difference between the preinjection and post injection temperatures in vehicle treated mice was evaluated at a dose 2 mg/kg; assay type: functional; summary of the method: as §2
# Mus musculus [35] = test: Spontaneous activity in vehicle treated mice at a dose 100 mg/kg.; assay type: functional; summary of the method: as §5
# Mus musculus [36] = test: Spontaneous activity in vehicle treated mice at a dose 30 mg/kg.; assay type: functional; summary of the method: as §5
# Mus musculus [37] = test: The difference between the preinjection and postinjection (60 min) temperatures in mice was evaluated at a dose 5 mg/kg; assay type: functional; summary of the method: as §2
# Mus musculus [38] = test: The difference between the preinjection and postinjection (60 min) temperatures in mice was evaluated at a dose 7.5 mg/kg; assay type: functional
# Mus musculus [39] = test: Compound was evaluated for the maximum possible effect in tail-flick test in mice at dose 0.3 mg/kg; assay type: functional; summary of the method: as §3
# Mus musculus [40] = test: Compound was evaluated for the maximum possible effect in tail-flick test in mice at dose 1 mg/kg; assay type: functional; summary of the method: as §3
# Mus musculus [41] = test: Compound was evaluated for the maximum possible effect in tail-flick test in mice at dose 2.5 mg/kg; assay type: functional; summary of the method: as §3
# Mus musculus [42] = test: Compound was evaluated for the percent antagonism in tail-flick test in mice at a dose 20 mg/kg; assay type: functional; summary of the method: as §1
# Mus musculus [43] = test: The difference between the preinjection and postinjection (60 min) temperatures in mice was evaluated at a dose 60 mg/kg; assay type: functional; summary of the method: as §4
# Mus musculus [44] = test: The difference between the preinjection and postinjection (60 min) temperatures in mice was evaluated at a dose 10 mg/kg; assay type: functional; summary of the method: as §2
# Mus musculus [45] = test: Compound was evaluated for the maximum possible effect in tail-flick test in mice at dose 20 mg/kg; assay type: functional; summary of the method: as §3
# Mus musculus [46] = test: Compound was evaluated for the percent antagonism by tail-flick test in mice in mice at dose 20 mg/kg; assay type: functional; summary of the method: as §1
# Mus musculus [47] = test: Compound was evaluated for the percent antagonism in tail-flick test in mice in mice at dose 10 mg/kg; assay type: functional; summary of the method: as §1
# Mus musculus [48] = test: Compound was evaluated for the maximum possible effect by tail-flick test in mice at dose 20 mg/kg; assay type: functional; summary of the method: as §3
# Mus musculus [49] = test: Spontaneous activity in mice at a dose 10 mg/kg; Not active up to a lethal dose of 60 mg/kg; assay type: functional, organism-based; summary of the method: as §5
# Mus musculus [50] = test: Compound was evaluated for the percent antagonism by tail-flick test in mice at dose 10 mg/kg; assay type: functional; summary of the method: as §1
structure (smiles),measurement,setting,value
C=C(CNCC)[C@@H]1CCC(C)=CC1c1c(O)cc(CCCCC)cc1O (stereo partly drawn),Antagonism,Mus musculus [1],33%
same,Antagonism,Mus musculus [2],66%
same,Antagonism,Mus musculus [3],67%
same,Hypothermic effect,Mus musculus [4],1
same,Hypothermic effect,Mus musculus [5],1
same,Hypothermic effect,Mus musculus [6],1.4
same,MPE,Mus musculus [7],7%
C=C(C)[C@@H]1CCC(C)=C[C@H]1c1c(O)cc(CCCCC)cc1O [CANNABIDIOL],Antagonism,Mus musculus [8],0%
same,Hypothermic effect,Mus musculus [9],0.5
same,Hypothermic effect,Mus musculus [10],0.4
same,Hypothermic effect,Mus musculus [11],2.1
same,Hypothermic effect,Mus musculus [12],2.5
same,MPE,Mus musculus [13],5%
C=C(CNC(=O)CCCN)[C@@H]1CCC(C)=CC1c1c(O)cc(CCCCC)cc1O (stereo partly drawn),ED50,Mus musculus [14],30 mg/kg
same,Antagonism,Mus musculus [15],14%
same,Antagonism,Mus musculus [16],43%
same,Hypothermic effect,Mus musculus [17],2
same,Hypothermic effect,Mus musculus [18],2.1
same,Hypothermic effect,Mus musculus [19],1.3
same,MPE,Mus musculus [20],7%
C=C1COc2cc(C(C)C(C)CCCCC)cc(O)c2C2C=C(C)CC[C@@H]12 (stereo partly drawn),Overt behavoiur,Canis familiaris [21],0
same,Hypothermic effect,Mus musculus [22],7.8
same,Hypothermic effect,Mus musculus [23],4.9
same,Hypothermic effect,Mus musculus [24],0.4
same,Hypothermic effect,Mus musculus [25],5.7
same,Hypothermic effect,Mus musculus [26],0.6
same,Spontaneous activity,Mus musculus [27],82
same,Spontaneous activity,Mus musculus [28],71
same,Spontaneous activity,Mus musculus [29],10
same,Spontaneous activity,Mus musculus [30],50
same,Spontaneous activity,Mus musculus [31],58
C=C1COc2cc(CCCCC)cc(O)c2C2C=C(C)CC[C@@H]12 (stereo partly drawn),Overt behavoiur,Canis familiaris [32],0
same,Overt behavoiur,Canis familiaris [33],0
same,Hypothermic effect,Mus musculus [22],0
same,Hypothermic effect,Mus musculus [34],0.4
same,Hypothermic effect,Mus musculus [25],0.1
same,Spontaneous activity,Mus musculus [35],41
same,Spontaneous activity,Mus musculus [36],0
CCCCCc1cc(O)c2c(c1)OC(C)(C)[C@@H]1CCC(C)=C[C@@H]21 [DRONABINOL],Hypothermic effect,Mus musculus [37],3.6
same,Hypothermic effect,Mus musculus [38],3.8
same,Hypothermic effect,Mus musculus [6],2.6
same,MPE,Mus musculus [39],27%
same,MPE,Mus musculus [40],53%
same,MPE,Mus musculus [41],61%
C=C(CN1CCOCC1)[C@@H]1CCC(C)=CC1c1c(OC(C)=O)cc(CCCCC)cc1OC(C)=O (stereo partly drawn),ED50,Mus musculus [14],16 mg/kg
same,Antagonism,Mus musculus [42],14%
same,Hypothermic effect,Mus musculus [17],1.2
same,Hypothermic effect,Mus musculus [43],1.3
same,Hypothermic effect,Mus musculus [44],0.9
same,MPE,Mus musculus [45],3%
C#CCN(C)CC(=C)[C@@H]1CCC(C)=CC1c1c(OC(C)=O)cc(CCCCC)cc1OC(C)=O (stereo partly drawn),ED50,Mus musculus [14],13 mg/kg
same,Antagonism,Mus musculus [46],63%
same,Antagonism,Mus musculus [47],25%
same,Hypothermic effect,Mus musculus [17],1
same,Hypothermic effect,Mus musculus [43],1.5
same,Hypothermic effect,Mus musculus [44],0.3
same,MPE,Mus musculus [48],0%
C=C(CN(C(C)C)C(C)C)[C@@H]1CCC(C)=CC1c1c(OC(C)=O)cc(CCCCC)cc1OC(C)=O (stereo partly drawn),ED50,Mus musculus [49],inactive
same,Antagonism,Mus musculus [50],0%
same,Antagonism,Mus musculus [46],58%
same,Hypothermic effect,Mus musculus [17],0.9
same,Hypothermic effect,Mus musculus [44],1
same,MPE,Mus musculus [48],0%
